ChEMBL document CHEMBL3352298, “Identification of potent orally active factor Xa inhibitors based on conjugation strategy and application of predictable fragment recommender system” (Bioorg Med Chem, 2015)
Activity calls are given as the source filed them. The calls are words filed in the database; no cut-off is given here.

Key:
[1] = molecular target: T1, Coagulation factor X (Homo sapiens, UniProt P00742); assay: Inhibition of human factor 10a using S-2222 chromogenic substrate assessed as hydrolysis at 1.36 uM by microplate reader
T1 sequence (P00742 41-179 limits assumed): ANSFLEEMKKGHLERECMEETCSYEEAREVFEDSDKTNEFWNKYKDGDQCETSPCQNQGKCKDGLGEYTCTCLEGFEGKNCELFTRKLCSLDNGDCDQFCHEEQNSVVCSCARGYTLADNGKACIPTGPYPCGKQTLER
T1 sequence (P00742 235-488 limits assumed): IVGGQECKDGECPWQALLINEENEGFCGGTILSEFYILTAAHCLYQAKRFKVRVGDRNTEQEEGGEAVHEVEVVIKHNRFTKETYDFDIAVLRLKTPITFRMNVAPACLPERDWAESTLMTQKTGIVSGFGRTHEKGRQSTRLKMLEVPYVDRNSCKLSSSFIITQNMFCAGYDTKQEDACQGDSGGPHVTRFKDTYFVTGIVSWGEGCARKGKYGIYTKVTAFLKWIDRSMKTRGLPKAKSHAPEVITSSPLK
How it was run: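 Purified human fXa with chromogenic substrate S-2222 and inhibitor in 0.05 M Tris-HCl pH 8.4 or 0.15 M NaCl; reaction started with enzyme. Hydrolysis read continuously at 405 nm, 37 °C. Percent inhibition at final inhibitor 1.36 µM, single run.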

[2] = test system: Mus musculus; assay: Anticoagulant activity in ICR mouse plasma assessed as prolongation of prothombin time at 100 mg/kg, po after 0.5 to 2 hrs relative to untreated control; assay type: functional
How it was run: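 Male ICR mice (30–37 g) given compound dissolved or suspended in 0.5% methyl cellulose, 100 mg/kg by gastric tube. PT measured by coagulometer at 37 °C with thromboplastin; expressed as fold of vehicle-treated baseline; n = 3.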

[3] = molecular target: T1, Coagulation factor X; assay: Inhibition of human factor 10a using S-2222 chromogenic substrate assessed as hydrolysis by microplate reader
[4] = test system: Plasma; assay: Anticoagulant activity in human plasma assessed as concentration required to double clotting time; assay type: functional
How it was run: (§1)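 Citrated plasma (human or mouse) spun at 3000 rpm for 10 min and stored at −40 °C. Clotting times read on a coagulometer at 37 °C; PT with thromboplastin, compared with a distilled water control. CT2 (concentration doubling clotting time) taken from each concentration–response curve; three determinations, mean reported.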

[5] = test system: Plasma; assay: Anticoagulant activity in mouse plasma assessed as concentration required to prolong prothombin time; assay type: functional; how it was run: as §1
[6] = molecular target: Prothrombin (Homo sapiens, UniProt P00734); assay: Inhibition of human Thrombin using S-2238 chromogenic substrate assessed as hydrolysis by microplate reader
[7] = molecular target: Trypsin (Homo sapiens, UniProt P07477+P07478+P35030); assay: Inhibition of human Trypsin using S-2222 chromogenic substrate assessed as hydrolysis by microplate reader

inhibition [1] | IC50 [3] | Structure (SMILES) | further results
24% | – | CN1CCCN(c2ccc(C(=O)Nc3ccccc3C(=O)Nc3ccc(N(C)C)cc3)cc2)CC1 | –
– | 16 nM | CN1CCCN(c2ccc(C(=O)Nc3c(O)cccc3C(=O)Nc3ccc(Cl)cn3)cc2)CC1.Cl | Ratio [2]: 3.61
16% | – | Cc1ccccc1NC(=O)c1ccccc1NC(=O)c1ccc(N2CCCN(C)CC2)cc1 | –
23% | – | CC(C)c1ccc(NC(=O)c2ccccc2NC(=O)c2ccc(N3CCCN(C)CC3)cc2)cc1 | –
inactive | – | CN1CCCN(c2ccc(C(=O)Nc3ccccc3C(=O)Nc3nc4ccccc4[nH]3)cc2)CC1 | –
– | 3.6 nM | CN1CCCN(c2ccc(C(=O)Nc3ccc(Cl)cc3C(=O)Nc3ccc(Cl)cn3)cc2)CC1.Cl | Ratio [2]: 1.21
– | 68 nM | COc1ccc(NC(=O)c2cc(Cl)cc(O)c2NC(=O)c2ccc(N3CCCN(C)CC3)cc2)cc1.Cl | Ratio [2]: 3.91
– | 150 nM | COc1ccc(NC(=O)c2cccc(O)c2NC(=O)c2ccc(N3CCCN(C)CC3)cc2)cc1.Cl | Ratio [2]: 1.97
inactive | – | Cc1cc(NC(=O)c2ccccc2NC(=O)c2ccc(N3CCCN(C)CC3)cc2)sn1 | –
inactive | – | Cc1cc(NC(=O)c2ccccc2NC(=O)c2ccc(N3CCCN(C)CC3)cc2)n[nH]1 | –
– | 68 nM | Cc1ccc(NC(=O)c2cccc(O)c2NC(=O)c2ccc(N3CCCN(C)CC3)cc2)cc1.Cl | Ratio [2]: 2.11
– | 290 nM | Cc1ccc(NC(=O)c2cccc(O)c2NC(=O)c2ccc(N3CCCN(C)CC3)cc2)nc1.Cl | Ratio [2]: 2.13
15% | – | CCc1ccc(NC(=O)c2ccccc2NC(=O)c2ccc(N3CCCN(C)CC3)cc2)cc1 | –
56% | – | Cc1ccnc(NC(=O)c2ccccc2NC(=O)c2ccc(N3CCCN(C)CC3)cc2)c1 | –
9% | – | Cc1cccc(NC(=O)c2ccccc2NC(=O)c2ccc(N3CCCN(C)CC3)cc2)n1 | –
– | 61 nM | COc1ccc(NC(=O)c2ccc(C)c(O)c2NC(=O)c2ccc(N3CCCN(C)CC3)cc2)cc1.Cl | Ratio [2]: 0.95
– | 8.7 nM | CN1CCCN(c2ccc(C(=O)Nc3c(O)cc(Cl)cc3C(=O)Nc3ccc(Cl)cn3)cc2)CC1.Cl | Ratio [2]: 7.8
– | – | CS(=O)(=O)c1ccccc1-c1ccc(NC(=O)c2cc(C(F)(F)F)nn2-c2cccc(CN)c2)c(F)c1.Cl | Activity [4]: 0.67 µM; Activity [5]: 0.7 µM
22% | – | CN1CCCN(c2ccc(C(=O)Nc3ccccc3C(=O)Nc3ccc(Oc4ccccc4)cc3)cc2)CC1 | –

inhibition [1] | IC50 [3] | Structure (SMILES) | further results
– | 220 nM | COc1ccc(NC(=O)c2cccc(O)c2NC(=O)c2ccc(N3CCCN(C)CC3)cc2)nc1.Cl | Ratio [2]: 2.03
39% | – | COc1ccc(NC(=O)c2ccccc2NC(=O)c2ccc(N3CCCN(C)CC3)cc2)cc1Cl | –
88% | – | Cc1cccc(NC(=O)c2ccccc2NC(=O)c2ccc(N3CCCN(C)CC3)cc2)c1 | –
85% | – | COc1ccc(NC(=O)c2ccccc2NC(=O)c2ccc(N3CCCN(C)CC3)cc2)cc1.Cl | Ratio [2]: 1.02
100% | – | CN1CCCN(c2ccc(C(=O)Nc3ccccc3C(=O)Nc3ccc(Cl)cc3)cc2)CC1 | –
73% | – | Cc1ccc(NC(=O)c2ccccc2NC(=O)c2ccc(N3CCCN(C)CC3)cc2)nc1 | –
11% | – | CN1CCCN(c2ccc(C(=O)Nc3ccccc3C(=O)Nc3ccccc3Cl)cc2)CC1 | –
– | 66 nM | COc1ccc(NC(=O)c2cccc(O[C@@H]3O[C@H](C(=O)O)[C@@H](O)[C@H](O)[C@H]3O)c2NC(=O)c2ccc(N3CCCN(C)CC3)cc2)cc1 | –
32% | – | CN1CCCN(c2ccc(C(=O)Nc3ccccc3C(=O)Nc3ccc(OC(F)(F)F)cc3)cc2)CC1 | –
94% | – | Cc1ccc(NC(=O)c2ccccc2NC(=O)c2ccc(N3CCCN(C)CC3)cc2)cc1 | –
inactive | – | CN1CCCN(c2ccc(C(=O)Nc3ccccc3C(=O)Nc3ccc4ccccc4n3)cc2)CC1 | –
38% | – | CN1CCCN(c2ccc(C(=O)Nc3ccccc3C(=O)Nc3ccccn3)cc2)CC1 | –
inactive | – | COc1ccc(NC(=O)c2ccccc2NC(=O)c2ccc(N3CCCN(C)CC3)cc2)cc1OC | –
7% | – | COc1ccc(NC(=O)c2ccccc2NC(=O)c2ccc(N3CCCN(C)CC3)cc2)cn1 | –
40% | – | COc1cccc(NC(=O)c2ccccc2NC(=O)c2ccc(N3CCCN(C)CC3)cc2)c1 | –
76% | – | CN1CCCN(c2ccc(C(=O)Nc3ccccc3C(=O)Nc3cccc(Cl)c3)cc2)CC1 | –
– | 6.9 nM | CN1CCCN(c2ccc(C(=O)Nc3c(O)cccc3C(=O)Nc3ccc(Cl)cc3)cc2)CC1.Cl | Ratio [2]: 2.67
– | 1.5 nM | CN1CCCN(c2ccc(C(=O)Nc3c(O[C@@H]4O[C@H](C(=O)O)[C@@H](O)[C@H](O)[C@H]4O)cc(Cl)cc3C(=O)Nc3ccc(Cl)cn3)cc2)CC1 | Activity [4]: 0.27 µM; IC50 [6]: > 100000 nM; IC50 [7]: > 100000 nM; Activity [5]: 0.28 µM
